Assay [1] concerns the target T1, Angiotensin-converting enzyme (Rattus norvegicus, UniProt P47820).
T1 sequence (P47820 whole entry): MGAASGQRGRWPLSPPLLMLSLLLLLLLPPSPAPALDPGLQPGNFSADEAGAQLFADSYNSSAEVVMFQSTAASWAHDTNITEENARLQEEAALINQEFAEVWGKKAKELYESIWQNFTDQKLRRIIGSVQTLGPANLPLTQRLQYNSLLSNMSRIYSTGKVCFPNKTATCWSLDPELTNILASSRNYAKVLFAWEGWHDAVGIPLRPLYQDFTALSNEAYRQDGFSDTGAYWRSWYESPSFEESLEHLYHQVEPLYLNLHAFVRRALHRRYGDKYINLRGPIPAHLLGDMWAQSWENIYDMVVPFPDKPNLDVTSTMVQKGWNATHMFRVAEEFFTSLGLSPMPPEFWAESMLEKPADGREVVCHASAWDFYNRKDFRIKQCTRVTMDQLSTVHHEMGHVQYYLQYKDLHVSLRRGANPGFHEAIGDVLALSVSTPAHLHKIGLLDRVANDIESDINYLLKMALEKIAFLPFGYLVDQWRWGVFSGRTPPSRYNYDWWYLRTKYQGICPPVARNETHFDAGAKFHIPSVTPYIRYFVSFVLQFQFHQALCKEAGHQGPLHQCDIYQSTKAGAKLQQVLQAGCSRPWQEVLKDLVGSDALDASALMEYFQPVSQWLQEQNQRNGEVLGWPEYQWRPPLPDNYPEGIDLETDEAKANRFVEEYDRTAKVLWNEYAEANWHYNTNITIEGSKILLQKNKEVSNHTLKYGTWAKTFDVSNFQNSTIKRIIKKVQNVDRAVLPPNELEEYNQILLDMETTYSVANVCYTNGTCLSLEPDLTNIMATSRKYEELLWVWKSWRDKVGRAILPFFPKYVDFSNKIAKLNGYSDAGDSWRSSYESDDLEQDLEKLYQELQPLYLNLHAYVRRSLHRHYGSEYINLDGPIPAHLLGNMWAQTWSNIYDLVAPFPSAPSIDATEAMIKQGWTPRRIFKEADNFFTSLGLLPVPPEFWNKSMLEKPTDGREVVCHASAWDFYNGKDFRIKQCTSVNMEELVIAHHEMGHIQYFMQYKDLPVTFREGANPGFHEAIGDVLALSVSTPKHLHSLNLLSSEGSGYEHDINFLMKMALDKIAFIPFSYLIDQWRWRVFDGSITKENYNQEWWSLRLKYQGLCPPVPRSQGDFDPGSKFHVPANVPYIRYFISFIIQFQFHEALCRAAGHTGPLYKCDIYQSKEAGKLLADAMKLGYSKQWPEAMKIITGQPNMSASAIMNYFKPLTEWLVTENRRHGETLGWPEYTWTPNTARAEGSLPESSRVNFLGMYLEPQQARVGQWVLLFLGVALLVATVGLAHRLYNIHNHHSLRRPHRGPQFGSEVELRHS
The assay can be described thus: Inhibitory activity against angiotensin I converting enzyme. Put shortly:
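Rat testis enzyme purified to homogeneity, 0.02 pmol/100 µL final, preincubated 15 min at 37 °C with varied inhibitor levels in 50 mM Tris-HCl pH 8.0. N-Cbz-Phe-His-Leu then added to 0.05 mM final and run 15 min. Stopped with 2 M NaOH, His-Leu measured fluorimetrically (ex 365, em 495 nm) against a His-Leu calibration curve. IC50 as mean ± SEM of three independent determinations, each in triplicate.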

The target of another assay is T2, Neprilysin (Oryctolagus cuniculus, UniProt P08049).
T2 sequence (P08049 whole entry): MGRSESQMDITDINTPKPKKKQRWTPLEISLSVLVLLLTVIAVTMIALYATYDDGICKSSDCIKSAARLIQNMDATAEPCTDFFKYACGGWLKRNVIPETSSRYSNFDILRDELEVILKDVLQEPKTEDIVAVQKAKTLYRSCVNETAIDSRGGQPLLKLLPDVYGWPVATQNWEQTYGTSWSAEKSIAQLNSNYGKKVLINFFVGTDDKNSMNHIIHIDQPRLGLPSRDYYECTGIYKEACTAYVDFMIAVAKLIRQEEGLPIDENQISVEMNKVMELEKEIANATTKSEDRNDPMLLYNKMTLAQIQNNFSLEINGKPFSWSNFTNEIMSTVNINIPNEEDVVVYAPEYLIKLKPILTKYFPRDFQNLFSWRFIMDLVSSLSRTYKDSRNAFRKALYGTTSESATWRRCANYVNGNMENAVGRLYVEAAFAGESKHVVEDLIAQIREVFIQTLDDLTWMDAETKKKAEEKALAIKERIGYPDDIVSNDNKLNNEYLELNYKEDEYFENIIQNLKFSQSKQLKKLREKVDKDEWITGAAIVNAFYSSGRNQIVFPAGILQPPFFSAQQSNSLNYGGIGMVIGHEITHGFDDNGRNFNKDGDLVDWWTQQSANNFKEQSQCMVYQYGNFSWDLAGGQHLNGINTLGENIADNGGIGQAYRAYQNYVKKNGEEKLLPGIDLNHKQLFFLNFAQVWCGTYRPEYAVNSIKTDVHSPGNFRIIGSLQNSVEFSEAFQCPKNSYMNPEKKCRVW
The assay is described as follows: Inhibitory activity was tested against neutral endopeptidase. Put shortly: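 Rabbit kidney enzyme purified to homogeneity, 1 pmol/100 µL final, preincubated 15 min at 25 °C with or without rising inhibitor concentrations in 50 mM Tris-HCl pH 7.4. [3H]Tyr-D-Ala2-Leu-enkephalin then added to 20 nM final and run 30 min. Stopped with 0.5 M HCl, tritiated metabolites separated on polystyrene beads. IC50 as mean ± SEM of three independent determinations, each in triplicate.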

The results in this text go back to ChEMBL document CHEMBL1129519, “Optimal recognition of neutral endopeptidase and angiotensin-converting enzyme active sites by mercaptoacyldipeptides as a means to design potent dual inhibitors” (J Med Chem, 1996).

In general, IC50 refers to the concentration at which inhibition is half-maximal. Lower therefore signals greater potency in that assay.

Turning to `C[C@H](NC(=O)[C@@H](S)Cc1ccccc1)C(=O)N1CCCC1`, the IC50 in assay [1] stood at 150 nM; at Neprilysin, 22 nM.

`O=C(O)[C@H](Cc1c[nH]c2ccccc12)NC(=O)[C@H](Cc1ccccc1)NC(=O)[C@@H](S)Cc1ccccc1`: the results for the IC50 (in assay [1]; against Neprilysin) were 7.9 nM and 50 nM, respectively.

Regarding `C[C@H](NC(=O)[C@@H](S)Cc1ccccc1)C(=O)N1C(C(=O)O)CC2CCCCC21` (some centres not stated), the IC50 turned out to be 0.4 nM in assay [1] and 5.3 nM on Neprilysin.

`CC(OCc1ccccc1)[C@H](NC(=O)[C@@H](S)Cc1ccccc1)C(=O)N[C@@H](Cc1ccc(O)cc1)C(=O)O` (some centres not stated): the values for the IC50 (in assay [1]; on Neprilysin) were 34 nM and 100 nM, respectively.

For the compound `O=C(NC1(C(=O)O)CCCC1)[C@H](Cc1ccccc1)NC(=O)[C@@H](S)Cc1ccccc1`, the IC50 in assay [1] is 30 nM; on Neprilysin it was 45 nM.

As to `O=C(O)[C@H](Cc1ccccc1)NC(=O)[C@@H](S)Cc1ccccc1`, the IC50 was 44 nM in assay [1] and 23 nM at Neprilysin.

For the compound `CC(C)(NC(=O)[C@@H](S)CCc1ccccc1)C(=O)N1CCCC1C(=O)O` (some centres not stated), the IC50 came to 1.6 nM in assay [1] and 46 nM against Neprilysin.

As for `O=C(O)[C@H](CSCc1ccccc1)NC(=O)[C@H](Cc1ccccc1)NC(=O)[C@@H](S)Cc1ccccc1`, the values for the IC50 (in assay [1]; on Neprilysin) were 14 nM and 40 nM, respectively.

Consider `CC[C@H](C)[C@H](NC(=O)[C@@H](S)Cc1ccccc1)C(=O)N[C@@H](Cc1ccc(O)cc1)C(=O)O`, for which the IC50 in assay [1] was found to be 2.5 nM; on Neprilysin, 3 nM.

Take `CC[C@@H](C)[C@H](NC(=O)[C@@H](S)C(C)C)C(=O)N[C@@H](Cc1ccc(O)cc1)C(=O)O`: the IC50 in assay [1] stood at 0.26 nM; against Neprilysin, 1.4 nM.

In the case of `C=C(C)[C@@H]1CC[C@]2(C(=O)N[C@H](C(=O)O)[C@@H](C)CC)CC[C@]3(C)[C@H](CC[C@@H]4[C@@]5(C)CC[C@H](O)C(C)(C)[C@@H]5CC[C@]43C)[C@@H]12`, the IC50 in assay [1] stood at 6.3 nM; on Neprilysin it was 5.5 nM.

`O=C(O)[C@H](COCc1ccccc1)NC(=O)[C@H](Cc1ccccc1)NC(=O)[C@@H](S)Cc1ccccc1`: the IC50 is 12 nM in assay [1] and 50 nM at Neprilysin.

On to `CC[C@@H](C)[C@H](S)C(=O)N[C@H](C(=O)N[C@@H](Cc1ccc(O)cc1)C(=O)O)C(C)c1ccccc1` (some centres not stated), for which the IC50 in assay [1] is 33 nM; at Neprilysin, 32 nM.

In the case of `C[C@H](NC(=O)[C@@H](S)CCc1ccccc1)C(=O)N1CCCC1C(=O)O` (some centres not stated), the IC50 in assay [1] was found to be 0.35 nM; against Neprilysin, 20 nM.

Turning to `C[C@H](NC(=O)[C@H](S)Cc1ccccc1)C(=O)N1CCC[C@H]1C(=O)O`, the figures for the IC50 (in assay [1]; at Neprilysin) were 25 nM and 1.3 nM, respectively.

Consider `O=C(O)[C@H](Cc1ccc(O)cc1)NC(=O)[C@H](Cc1ccccc1)NC(=O)[C@@H](S)Cc1ccccc1`, for which the figures for the IC50 (in assay [1]; against Neprilysin) were 5.6 nM and 2.9 nM, respectively.
